Data on five molecules can be found in ChEMBL document CHEMBL3421610, “Antimalarial activity of 4-amidinoquinoline and 10-amidinobenzonaphthyridine derivatives” (J Med Chem, 2015).

In data set [1] the target is hERG (KCNH2) (Homo sapiens, UniProt Q12809). Briefly: Inhibition of human ERG expressed in CHL cells assessed as tail current at 10 uM after 7 mins by patch clamp assay relative to control. Particulars: CHL cells expressing human ERG. The data set is classed as cell-based.
In data set [2] the test system is HepG2. Briefly: Cytotoxicity against human HepG2 cells after 48 hrs by MTT assay. The data set is classed as cell-based. Particulars: HepG2, 48 h. The essentials:
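HepG2 cells in supplemented MEM, plated at 9570 cells/well in 384-well format and incubated overnight at 37 °C, 5% CO2. Twelve duplicate 1.6-fold dilutions, 57–10,000 ng/ml, incubated 48 h. MTT added for 1 h at room temperature in the dark, formazan dissolved in acidified isopropanol, absorbance read. IC50 by sigmoidal variable-slope nonlinear regression; tryptanthrin control.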

The test system of data set [3] is Plasmodium berghei. Briefly: Antimalarial activity against erythrocytic stage of chloroquine resistant Plasmodium berghei ANKA infected in mouse assessed as cure rate at 120 mg/kg, po qd administered on day 3, 4 and 5 post infection measured 3 times per week for 30 days, starting from day 3 by Thompson test. The data set is classed as functional, organism-based. Also noted: dose 120 mg/kg. In a few lines: (§1)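 Male mice of 16-20 g inoculated intraperitoneally with 5 x 10^6 erythrocytes infected with CQ-resistant P. berghei ANKA. Drug given orally as a suspension once daily on days 3, 4 and 5 post-infection, five mice per dose. Blood films from day 3, three times weekly for 30 days. Cure means parasite-negative on day 30 or surviving 30 days. Mice losing >20% body weight sacrificed.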

Data set [4] is described as follows: Half life in mouse liver microsomes at 1 uM by LC/MS analysis. It counts as ADME. The essentials:
(§2)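 Compound at 1 µM final, diluted from […], with 0.5 mg/mL pooled human or mouse liver microsomes, NADP, MgCl2 and 0.1 M PBS pH 7.4. Reaction started with 1 U/mL G6PD and shaken at 37 °C. Aliquots quenched in cold acetonitrile at 0, 10, 20, 30 and 60 min and quantified by LC/MS. Half-life from log plot of total ion chromatogram area remaining.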
A general note: Liver microsomes are a subcellular fraction often used to study metabolism.

Data set [5] is described as follows: AUClast in ICR mouse at 80 mg/kg, po. The data set is classed as ADME, organism-based. Also noted: time 0 - last, dose 80 mg/kg, route oral. The following applies: plasma.
For data set [6], the system named is Plasmodium berghei. Description: Antimalarial activity against erythrocytic stage of chloroquine resistant Plasmodium berghei ANKA infected in mouse assessed as cure rate at 60 mg/kg, po qd administered on day 3, 4 and 5 post infection measured 3 times per week for 30 days, starting from day 3 by Thompson test. It counts as functional, organism-based. Also noted: dose 60 mg/kg. The essentials:
as §1

The nature of data set [7]: Cmax in ICR mouse at 80 mg/kg, po. Also noted: dose 80 mg/kg, route oral. Particulars: in vivo. The data set is classed as ADME, organism-based. In a few lines:
(§3)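 Male 7-week-old ICR mice, 23–28 g, given a single intragastric dose of 80 mg/kg in DD water (100 µL/20 g). Three mice per time point; whole blood taken by cardiac puncture into lithium heparin tubes and spun to plasma. Parameters come from plasma concentration–time curves of parent drug. t1/2 = ln2/kel from the log plot. AUC by linear trapezoidal rule, extrapolated to infinity; MRT = AUMC/AUC.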

Data set [8] deals with Plasmodium falciparum. Briefly: Antimalarial activity against chloroquine-resistant Plasmodium falciparum W2 assessed as growth inhibition after 18 hrs by [3H]-hypoxanthine uptake assay. The data set is classed as functional, organism-based. The essentials:
(§4)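 P. falciparum clones D6, W2 and TM91C235; modified semiautomated microdilution. Compounds in DMSO, diluted in RPMI 1640 with 10% human plasma, tested over (1.56-100) x 10^-9 M; final DMSO 0.25-0.5%. Inoculum 0.5% parasitemia, 1% hematocrit. 24 h incubation, then [3H]-hypoxanthine added, further 18 h. Harvested and read by scintillation counting; IC50 by nonlinear regression.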

Data set [9] concerns Salmonella typhi. Briefly: Mutagenicity in Salmonella typhi by Ames test. The following applies: salmonella enterica subsp. enterica […]. It counts as toxicity, organism-based. In general terms: In the Ames test, an excess of revertant colonies over the control signals mutagenicity.
Data set [10] has as its system Plasmodium falciparum. Description: Antimalarial activity against chloroquine-resistant Plasmodium falciparum C235 assessed as growth inhibition after 18 hrs by [3H]-hypoxanthine uptake assay. The data set is classed as functional, organism-based. In a few lines:
as §4

Data set [11] is described as follows: Mean residence time in ICR mouse at 80 mg/kg, po. It counts as ADME, organism-based. Particulars: in vivo. Also noted: dose 80 mg/kg, route oral. In a few lines: as §3
Data set [12] in a line: AUCinfinity in ICR mouse at 80 mg/kg, po. It counts as ADME, organism-based. Also noted: time infinity, dose 80 mg/kg, route oral. Particulars: plasma. The essentials:
as §3

The nature of data set [13]: Apparent volume of distribution during terminal phase in ICR mouse at 80 mg/kg, po. The data set is classed as ADME, organism-based. Also noted: dose 80 mg/kg, route oral. The following applies: in vivo, read-out: Vz/F.
Data set [14] concerns Mus musculus. Briefly: Toxicity in mouse infected with erythrocytic stage of chloroquine resistant Plasmodium berghei ANKA up to 160 mg/kg, po qd administered on day 3, 4 and 5 post infection measured over 30 days. The data set is classed as organism-based, Erythrocyte. Also noted: dose 160 mg/kg, route oral. Particulars: in vivo, 720 h. In a few lines: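 Male mice of 16-20 g infected intraperitoneally with CQ-resistant P. berghei ANKA (5 x 10^6 infected erythrocytes). Oral dosing once daily on days 3-5, five mice per group. Animals followed for 30 days by blood films; mice losing >20% body weight sacrificed.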

Data set [15] can be described thus: Tmax in ICR mouse at 80 mg/kg, po. The data set is classed as ADME, organism-based. Also noted: dose 80 mg/kg, route oral. Particulars: in vivo. In a few lines: as §3
Data set [16] has as its system Plasmodium falciparum. Briefly: Antimalarial activity against chloroquine-sensitive Plasmodium falciparum D6 assessed as growth inhibition after 18 hrs by [3H]-hypoxanthine uptake assay. It counts as functional, organism-based. In a few lines: as §4
A short description of data set [17]: Half life in human liver microsomes at 1 uM by LC/MS analysis. The data set is classed as ADME. The essentials: as §2
Data set [18] is described as follows: Elimination half life in ICR mouse at 80 mg/kg, po. The data set is classed as ADME, organism-based. Also noted: dose 80 mg/kg, route oral. Particulars: in vivo, read-out: beta t1/2 (converted). In a few lines: as §3
The nature of data set [19]: Apparent oral clearance in ICR mouse at 80 mg/kg. The data set is classed as ADME, organism-based. The following applies: in vivo. Also noted: dose 80 mg/kg, route oral.
The test system of data set [20] is Plasmodium falciparum. Briefly: Potency index, ratio of chloroquine IC50 to compound IC50 for chloroquine-resistant Plasmodium falciparum W2. It counts as functional.
Data set [21] has as its system Plasmodium berghei. Briefly: Antimalarial activity against erythrocytic stage of chloroquine resistant Plasmodium berghei ANKA infected in mouse assessed as cure rate at 160 mg/kg, po qd administered on day 3, 4 and 5 post infection measured 3 times per week for 30 days, starting from day 3 by Thompson test. Also noted: dose 160 mg/kg. The data set is classed as functional, organism-based. In a few lines: as §1

In data set [22] the test system is Plasmodium berghei. Briefly: Antimalarial activity against erythrocytic stage of chloroquine resistant Plasmodium berghei ANKA infected in mouse assessed as reduction of parasitemia at 160 mg/kg, po qd administered on day 3, 4 and 5 post infection measured 2 days post last dose relative to control. Also noted: scale not given: the % may be the effect or the level left. It counts as functional. In a few lines:
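Male mice of 16-20 g inoculated intraperitoneally with 5 x 10^6 erythrocytes infected with CQ-resistant P. berghei ANKA. Drug given orally as a suspension once daily on days 3, 4 and 5 post-infection, five mice per dose. Parasitemia followed by blood films from day 3, three times weekly for 30 days; infected untreated mice served as negative controls.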

≈ marks a conversion by molar mass, not a printed value. Calls of active or inactive are those of the source. No cut-off for these calls is given here. Some results are limits rather than exact numbers.

Sequence of hERG (KCNH2) (Q12809 whole entry): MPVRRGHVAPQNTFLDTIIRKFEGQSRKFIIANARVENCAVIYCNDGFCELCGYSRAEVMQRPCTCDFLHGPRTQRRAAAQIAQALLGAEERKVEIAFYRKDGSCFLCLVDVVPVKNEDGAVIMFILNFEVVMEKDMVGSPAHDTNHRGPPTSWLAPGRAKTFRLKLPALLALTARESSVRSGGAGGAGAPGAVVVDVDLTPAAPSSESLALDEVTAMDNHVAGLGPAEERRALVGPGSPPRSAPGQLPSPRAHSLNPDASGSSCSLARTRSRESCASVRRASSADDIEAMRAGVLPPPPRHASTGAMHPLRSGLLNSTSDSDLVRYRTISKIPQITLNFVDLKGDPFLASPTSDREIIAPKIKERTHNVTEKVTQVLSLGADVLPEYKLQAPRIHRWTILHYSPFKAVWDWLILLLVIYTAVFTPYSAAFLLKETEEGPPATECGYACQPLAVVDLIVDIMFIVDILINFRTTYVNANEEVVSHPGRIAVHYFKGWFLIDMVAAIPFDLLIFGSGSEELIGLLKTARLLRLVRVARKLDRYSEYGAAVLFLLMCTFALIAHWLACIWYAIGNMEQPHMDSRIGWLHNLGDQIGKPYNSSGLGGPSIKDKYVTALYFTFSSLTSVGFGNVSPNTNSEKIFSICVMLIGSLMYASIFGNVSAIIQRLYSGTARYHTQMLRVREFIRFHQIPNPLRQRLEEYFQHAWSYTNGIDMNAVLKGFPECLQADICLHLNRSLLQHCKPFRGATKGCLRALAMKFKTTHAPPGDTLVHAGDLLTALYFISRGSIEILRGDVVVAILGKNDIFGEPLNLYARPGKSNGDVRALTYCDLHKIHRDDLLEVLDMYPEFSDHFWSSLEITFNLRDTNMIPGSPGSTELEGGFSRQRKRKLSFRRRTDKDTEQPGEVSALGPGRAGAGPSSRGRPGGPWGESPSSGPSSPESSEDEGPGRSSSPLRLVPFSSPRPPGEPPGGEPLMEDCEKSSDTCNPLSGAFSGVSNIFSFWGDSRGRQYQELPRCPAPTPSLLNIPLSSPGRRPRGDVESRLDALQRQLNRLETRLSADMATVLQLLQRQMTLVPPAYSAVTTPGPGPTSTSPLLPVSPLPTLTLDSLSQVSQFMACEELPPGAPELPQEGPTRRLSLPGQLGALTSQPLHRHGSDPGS

Consider `CCN(CC)CCC/N=C(\C)N(CCCN(CC)CC)c1c2ccc(Cl)cc2nc2ccc(OC)nc12`, for which the inhibition – broadly, the relative decrease from the control value, in per cent – at 7 min, 10 µM in [1] turned out to be 13.8%. Further, the IC50 (usually the midpoint of a concentration-inhibition curve) in [2] came out at 3.04 mg/L (≈ 5.78 µM); in data set [8], 9.5 nM; in [10], 5.1 nM; in [16], 1.3 nM. For the same molecule, the result in data set [3] and in data set [6] was Active. Moreover, the half-life at 1 µM in data set [4] and in [17] was above 1 h each time. The AUC(0-t) (in general, the area under the concentration-time curve up to a stated or last time point) in data set [5] turned out to be 4.93 µg·h/mL. Also, in data set [7], the Cmax – broadly, the maximum level reached in the sampled fluid or tissue – was found to be 0.222 µg/mL. For the same molecule, the Activity entry in [9] and in data set [14] was “Non-toxic” throughout. The MRT (usually a mean duration of stay, worked out from the concentration-time curve) in data set [11] is 22.1 h. Moreover, in data set [12], the total exposure AUC(0-inf) (in general, the area under the concentration-time curve extrapolated to infinity) amounted to 8.95 µg·h/mL. Moreover, the Vd/F in data set [13] was 610 L/kg. Moreover, in data set [15], the Tmax (as a rule, the time from dosing to the highest level) came to 2 h. For the same molecule, in data set [18], the half-life was 47.5 h. Further, the CL/F (in general, the apparent clearance, not corrected for the fraction that reaches the circulation) in data set [19] was 8.98 L/h/kg.
As to `CCN(CC)CCCN/C(=N\c1ccnc2cc(Cl)ccc12)c1ccccc1`, the inhibition at 7 min, 10 µM in data set [1] stood at 100%. The IC50 in data set [2] was 5.08 mg/L (≈ 12.9 µM); in data set [8] it was 7.2 nM; in [10] it was 3.3 nM; in data set [16], 1.8 nM. Further, the half-life at 1 µM in data set [4] was determined as 0.267 h; in data set [17], 0.35 h. The “Ratio IC50” value in [20] is on record as 50.
On to `CN(C)CCCN/C(=N\c1ccnc2cc(Cl)ccc12)c1ccccc1`, for which the inhibition at 7 min, 10 µM in data set [1] was found to be 90.6%. Moreover, the IC50 in data set [2] was 5.13 mg/L (≈ 14 µM); in data set [8] it was 9.2 nM; in [10], 3.4 nM; in [16], 2.1 nM. Moreover, the half-life at 1 µM was 0.867 h in data set [4] and above 1 h in data set [17]. Also, the Activity entry in data set [9] is reported as “Non-toxic”. Also, the “Ratio IC50” value in [20] was 50.
Take `C/C(=N/c1ccnc2cc(Cl)ccc12)NCCCN1CCCCC1`: the inhibition at 7 min, 10 µM in [1] stood at 27.7%. Besides, the IC50 in data set [2] worked out at 23.3 mg/L (≈ 67.5 µM); in data set [8], 36 nM; in data set [10] it was 14 nM; in data set [16], 25 nM. For the same molecule, the half-life at 1 µM in [4] was 0.417 h; in data set [17], above 1 h. The result in data set [21] was inactive. For the same molecule, the results for the Activity in [22] and in [14] were 95.4% and “Non-toxic”, respectively.
For the molecule `CCN(CC)CCCN/C(=N\c1ccnc2cc(Cl)ccc12)C(C)C`, the half-maximal inhibitory concentration (IC50) in data set [2] is above 24.2 mg/L; in [8], 42 nM; in data set [10], 25.8 nM; in data set [16], 22 nM. Further, the half-life at 1 µM in data set [4] and in data set [17] was above 1 h throughout. In data set [5], the exposure AUC(0-t) was 3.51 µg·h/mL. Moreover, the highest level in data set [7] (Cmax) was 0.696 µg/mL. In addition, the result in data set [21] was Active. This molecule showed a mean residence time (MRT) in data set [11] of 7.64 h. Further, in data set [12], the area under the curve AUC(0-inf) came out at 3.62 µg·h/mL. Moreover, the Vd/F in data set [13] came to 214 L/kg. Further, the Activity entry in [14] is “Non-toxic”. Further, the Tmax in data set [15] is 0.5 h. In addition, in [18], the half-life is 6.66 h. Further, the apparent clearance CL/F in [19] was 22.3 L/h/kg.
